How the values were obtained:
Format in all cases: functional
Parameters in all cases: scale not given: the % may be the effect or the level left
RXF 393 = assay: Growth inhibition of human RXF393 cells assessed tumor cell growth at 10^-5 M
Summary of the method: (§1)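 NCI 60-human-tumor-cell-line panel screen. Each compound was tested at a single concentration of 10^-5 M, and percent growth of tumor cells was recorded for each cell line. Growth inhibition was expressed from these percent-growth values.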

DU-145 = assay: Growth inhibition of human DU145 cells assessed tumor cell growth at 10^-5 M; summary of the method: as §1
NCI-H23 = assay: Growth inhibition of human NCI-H23 cells assessed tumor cell growth at 10^-5 M; summary of the method: as §1
LOX IMVI = assay: Growth inhibition of human LOXIMVI cells assessed tumor cell growth at 10^-5 M; summary of the method: as §1
SF-295 = assay: Growth inhibition of human SF295 cells assessed tumor cell growth at 10^-5 M; summary of the method: as §1
NCI/ADR-RES = assay: Growth inhibition of human NCI/ADR-RES cells assessed tumor cell growth at 10^-5 M; summary of the method: as §1
NCI-H522 = assay: Growth inhibition of human NCI-H522 cells assessed tumor cell growth at 10^-5 M; summary of the method: as §1
CCRF-CEM = assay: Growth inhibition of human CCRF-CEM cells assessed tumor cell growth at 10^-5 M; summary of the method: as §1
A498 = assay: Growth inhibition of human A498 cells assessed tumor cell growth at 10^-5 M; summary of the method: as §1
EKVX = assay: Growth inhibition of human EKVX cells assessed tumor cell growth at 10^-5 M; summary of the method: as §1
MDA-MB-468 = assay: Growth inhibition of human MDA-MB-468 cells assessed tumor cell growth at 10^-5 M; summary of the method: as §1
BT-549 = assay: Growth inhibition of human BT549 cells assessed tumor cell growth at 10^-5 M; summary of the method: as §1
MOLT-4 = assay: Growth inhibition of human MOLT4 cells assessed tumor cell growth at 10^-5 M; summary of the method: as §1
SNB-19 = assay: Growth inhibition of human SNB19 cells assessed tumor cell growth at 10^-5 M
Summary of the method: (§2)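 Single-dose screen at 10^-5 M across the 60 human tumor cell line panel, run to NCI standards. The value is the percent growth of each cell line in the presence of compound. Compounds active at this dose moved on to five-concentration testing (10^-4 to 10^-8 M).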

SK-MEL-28 = assay: Growth inhibition of human SK-MEL-28 cells assessed tumor cell growth at 10^-5 M; summary of the method: as §1
HOP-62 = assay: Growth inhibition of human HOP62 cells assessed tumor cell growth at 10^-5 M; summary of the method: as §1
HCT-15 = assay: Growth inhibition of human HCT15 cells assessed tumor cell growth at 10^-5 M; summary of the method: as §1
HCT-116 = assay: Growth inhibition of human HCT116 cells assessed tumor cell growth at 10^-5 M; summary of the method: as §1
HT-29 = assay: Growth inhibition of human HT-29 cells assessed tumor cell growth at 10^-5 M; summary of the method: as §1
OVCAR-4 = assay: Growth inhibition of human OVCAR4 cells assessed tumor cell growth at 10^-5 M; summary of the method: as §1
SF-268 = assay: Growth inhibition of human SF268 cells assessed tumor cell growth at 10^-5 M; summary of the method: as §1
SNB-75 = assay: Growth inhibition of human SNB75 cells assessed tumor cell growth at 10^-5 M; summary of the method: as §2
UACC-62 = assay: Growth inhibition of human UACC62 cells assessed tumor cell growth at 10^-5 M; summary of the method: as §2
Malme-3M = assay: Growth inhibition of human MALME-3M cells assessed tumor cell growth at 10^-5 M; summary of the method: as §1
SN12C = assay: Growth inhibition of human SN12C cells assessed tumor cell growth at 10^-5 M; summary of the method: as §1
HCC 2998 = assay: Growth inhibition of human HCC2998 cells assessed tumor cell growth at 10^-5 M; summary of the method: as §1
UACC-257 = assay: Growth inhibition of human UACC257 cells assessed tumor cell growth at 10^-5 M; summary of the method: as §2
MDA-MB-435 = assay: Growth inhibition of human MDA-MB-435 cells assessed tumor cell growth at 10^-5 M; summary of the method: as §1
OVCAR-8 = assay: Growth inhibition of human OVCAR8 cells assessed tumor cell growth at 10^-5 M; summary of the method: as §1
CAKI-1 = assay: Growth inhibition of human Caki1 cells assessed tumor cell growth at 10^-5 M; summary of the method: as §1
NCI-H226 = assay: Growth inhibition of human NCI-H226 cells assessed tumor cell growth at 10^-5 M; summary of the method: as §1
SK-OV-3 = assay: Growth inhibition of human SKOV3 cells assessed tumor cell growth at 10^-5 M; summary of the method: as §1
[1] = Growth inhibition of human Hs 578T cells assessed tumor cell growth at 10^-5 M; summary of the method: as §1
[2] = Growth inhibition of human […] cells assessed tumor cell growth at 10^-5 M; summary of the method: as §1
MDA-MB-231 = assay: Growth inhibition of human MDA-MB-231 cells assessed tumor cell growth at 10^-5 M; summary of the method: as §1
COLO 205 = assay: Growth inhibition of human COLO205 cells assessed tumor cell growth at 10^-5 M; summary of the method: as §1
NCI-H460 = assay: Growth inhibition of human NCI-H460 cells assessed tumor cell growth at 10^-5 M; summary of the method: as §1
TK-10 = assay: Growth inhibition of human TK10 cells assessed tumor cell growth at 10^-5 M; summary of the method: as §2
786-0 = assay: Growth inhibition of human 786-0 cells assessed tumor cell growth at 10^-5 M; summary of the method: as §1
SF-539 = assay: Growth inhibition of human SF539 cells assessed tumor cell growth at 10^-5 M; summary of the method: as §1
NCI-H322M = assay: Growth inhibition of human NCI-H322M cells assessed tumor cell growth at 10^-5 M; summary of the method: as §1
UO-31 = assay: Growth inhibition of human UO31 cells assessed tumor cell growth at 10^-5 M; summary of the method: as §2
SK-MEL-5 = assay: Growth inhibition of human SK-MEL-5 cells assessed tumor cell growth at 10^-5 M; summary of the method: as §1
SK-MEL-2 = assay: Growth inhibition of human SK-MEL-2 cells assessed tumor cell growth at 10^-5 M; summary of the method: as §1
OVCAR-5 = assay: Growth inhibition of human OVCAR5 cells assessed tumor cell growth at 10^-5 M; summary of the method: as §1
K562 = assay: Growth inhibition of human K562 cells assessed tumor cell growth at 10^-5 M; summary of the method: as §1
T47D = assay: Growth inhibition of human T47D cells assessed tumor cell growth at 10^-5 M; summary of the method: as §2
MCF7 = assay: Growth inhibition of human MCF7 cells assessed tumor cell growth at 10^-5 M; summary of the method: as §1
ACHN = assay: Growth inhibition of human ACHN cells assessed tumor cell growth at 10^-5 M; summary of the method: as §1
SW-620 = assay: Growth inhibition of human SW620 cells assessed tumor cell growth at 10^-5 M; summary of the method: as §2
OVCAR-3 = assay: Growth inhibition of human OVCAR3 cells assessed tumor cell growth at 10^-5 M; summary of the method: as §1
U-251 = assay: Growth inhibition of human U251 cells assessed tumor cell growth at 10^-5 M; summary of the method: as §2
KM12 = assay: Growth inhibition of human KM12 cells assessed tumor cell growth at 10^-5 M; summary of the method: as §1
M14 = assay: Growth inhibition of human M14 cells assessed tumor cell growth at 10^-5 M; summary of the method: as §1
A549 = assay: Growth inhibition of human A549 cells assessed tumor cell growth at 10^-5 M; summary of the method: as §1
HL-60(TB) = assay: Growth inhibition of human HL-60(TB) cells assessed tumor cell growth at 10^-5 M
Summary of the method: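 HL-60(TB), part of the 60-line panel, tested at a single concentration of 10^-5 M. The read-out is percent tumor cell growth relative to untreated growth.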

IGROV-1 = assay: Growth inhibition of human IGROV1 cells assessed tumor cell growth at 10^-5 M; summary of the method: as §1
HOP-92 = assay: Growth inhibition of human HOP92 cells assessed tumor cell growth at 10^-5 M; summary of the method: as §1
PC-3 = assay: Growth inhibition of human PC3 cells assessed tumor cell growth at 10^-5 M; summary of the method: as §1

Compound: CC1=NN(c2cccc(Cl)c2)C(=O)/C1=C\c1cn(S(=O)(=O)c2ccc(C)cc2)c2ccccc12
- Activity (RXF 393): 137.02%
- Activity (DU-145): 114.18%
- Activity (NCI-H23): 83.92%
- Activity (LOX IMVI): 97.36%
- Activity (SF-295): 114.23%
- Activity (NCI/ADR-RES): 85.11%
- Activity (NCI-H522): 107.2%
- Activity (CCRF-CEM): 134.54%
- Activity (A498): 117.06%
- Activity (EKVX): 97.98%
- Activity (MDA-MB-468): 118.75%
- Activity (BT-549): 111.59%
- Activity (MOLT-4): 173.14%
- Activity (SNB-19): 114.11%
- Activity (SK-MEL-28): 125.16%
- Activity (HOP-62): 62.28%
- Activity (HCT-15): 105.27%
- Activity (HCT-116): 88.23%
- Activity (HT-29): 122.1%
- Activity (OVCAR-4): 103.09%
- Activity (SF-268): 103.69%
- Activity (SNB-75): 89.33%
- Activity (UACC-62): 86.46%
- Activity (Malme-3M): 114.11%
- Activity (SN12C): 97.46%
- Activity (HCC 2998): 88.49%
- Activity (UACC-257): 114.55%
- Activity (MDA-MB-435): 105.48%
- Activity (OVCAR-8): 107.68%
- Activity (CAKI-1): 87.81%
- Activity (NCI-H226): 79.93%
- Activity (SK-OV-3): 105.37%
- Activity [1]: 115.57%
- Activity [2]: 113.1%
- Activity (MDA-MB-231): 85.37%
- Activity (COLO 205): 142.35%
- Activity (NCI-H460): 119.39%
- Activity (TK-10): 166.55%
- Activity (786-0): 94.95%
- Activity (SF-539): 114%
- Activity (NCI-H322M): 105.18%
- Activity (UO-31): 78.22%
- Activity (SK-MEL-5): 105.66%
- Activity (SK-MEL-2): 113.68%
- Activity (OVCAR-5): 88.09%
- Activity (K562): 138.24%
- Activity (T47D): 91.46%
- Activity (MCF7): 113.07%
- Activity (ACHN): 97.51%
- Activity (SW-620): 98.36%
- Activity (OVCAR-3): 110.25%
- Activity (U-251): 102.73%
- Activity (KM12): 109.5%
- Activity (M14): 82.05%
- Activity (A549): 108.98%
- Activity (HL-60(TB)): 114.07%

Compound: C#CCN1C(=O)/C(=C\c2cn(CC#C)c3ccccc23)c2ccccc21
- Activity (RXF 393): 126%
- Activity (DU-145): 109%
- Activity (NCI-H23): 92%
- Activity (LOX IMVI): 103%
- Activity (NCI/ADR-RES): 106%
- Activity (NCI-H522): 96.6%
- Activity (CCRF-CEM): 86%
- Activity (IGROV-1): 91.2%
- Activity (A498): 101%
- Activity (MDA-MB-468): 133%
- Activity (BT-549): 96.7%
- Activity (MOLT-4): 87.3%
- Activity (SNB-19): 96.7%
- Activity (HOP-62): 102%
- Activity (HCT-15): 104%
- Activity (HCT-116): 97.4%
- Activity (HT-29): 101%
- Activity (SF-268): 95.6%
- Activity (HOP-92): 75.1%
- Activity (UACC-62): 78.4%
- Activity (Malme-3M): 161%
- Activity (SN12C): 89.2%
- Activity (HCC 2998): 107%
- Activity (UACC-257): 97.8%
- Activity (MDA-MB-435): 114%
- Activity (OVCAR-8): 95.6%
- Activity (CAKI-1): 120%
- Activity (NCI-H226): 86.5%
- Activity (SK-OV-3): 97.8%
- Activity [1]: 105%
- Activity [2]: 90.9%
- Activity (MDA-MB-231): 82.7%
- Activity (COLO 205): 77.9%
- Activity (NCI-H460): 98.6%
- Activity (TK-10): 112%
- Activity (786-0): 109%
- Activity (SF-539): 91.5%
- Activity (NCI-H322M): 110%
- Activity (UO-31): 74.9%
- Activity (SK-MEL-5): 91%
- Activity (SK-MEL-2): 99.8%
- Activity (OVCAR-5): 101%
- Activity (K562): 87.4%
- Activity (T47D): 96.4%
- Activity (ACHN): 92.7%
- Activity (SW-620): 102%
- Activity (OVCAR-3): 102%
- Activity (U-251): 98.4%
- Activity (KM12): 101%
- Activity (PC-3): 80%
- Activity (M14): 98.6%
- Activity (A549): 98.9%
- Activity (HL-60(TB)): 101.9%

From ChEMBL document CHEMBL1811814, “Synthesis and evaluation of indole, pyrazole, chromone and pyrimidine based conjugates for tumor growth inhibitory activities--development of highly efficacious cytotoxic agents” (Eur J Med Chem, 2010)
